Source: ChEMBL document CHEMBL1142267, “Optimization of alpha-ketooxazole inhibitors of fatty acid amide hydrolase” (J Med Chem, 2008)
pIC50, pKi: −log10 of the molar value.

What was measured:
[1] = molecular target: T1, Fatty-acid amide hydrolase 1 (Rattus norvegicus, UniProt P97612); experiment: Inhibition of rat recombinant FAAH expressed in Escherichia coli
T1 sequence (P97612 whole entry): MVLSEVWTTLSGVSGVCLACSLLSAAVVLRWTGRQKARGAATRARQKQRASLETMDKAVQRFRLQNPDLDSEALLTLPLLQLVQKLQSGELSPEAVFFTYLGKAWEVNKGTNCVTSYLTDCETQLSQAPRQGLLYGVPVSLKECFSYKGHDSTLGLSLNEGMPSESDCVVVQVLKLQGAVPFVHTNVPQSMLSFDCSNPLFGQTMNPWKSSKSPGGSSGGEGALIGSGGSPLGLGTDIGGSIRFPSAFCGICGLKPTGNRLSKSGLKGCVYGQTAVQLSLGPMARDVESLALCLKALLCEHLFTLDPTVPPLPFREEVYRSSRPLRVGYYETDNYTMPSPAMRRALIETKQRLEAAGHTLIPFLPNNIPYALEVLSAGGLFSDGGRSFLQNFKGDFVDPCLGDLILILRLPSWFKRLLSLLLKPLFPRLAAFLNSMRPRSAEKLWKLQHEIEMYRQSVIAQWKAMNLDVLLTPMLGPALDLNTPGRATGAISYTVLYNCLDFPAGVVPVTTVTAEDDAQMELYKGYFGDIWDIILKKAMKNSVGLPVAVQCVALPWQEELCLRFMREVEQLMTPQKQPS

[2] = molecular target: T2, Fatty-acid amide hydrolase 1 (Homo sapiens, UniProt O00519); experiment: Inhibition of human recombinant FAAH expressed COS7 cells; type: cell-based, COS-7
T2 sequence (O00519 whole entry): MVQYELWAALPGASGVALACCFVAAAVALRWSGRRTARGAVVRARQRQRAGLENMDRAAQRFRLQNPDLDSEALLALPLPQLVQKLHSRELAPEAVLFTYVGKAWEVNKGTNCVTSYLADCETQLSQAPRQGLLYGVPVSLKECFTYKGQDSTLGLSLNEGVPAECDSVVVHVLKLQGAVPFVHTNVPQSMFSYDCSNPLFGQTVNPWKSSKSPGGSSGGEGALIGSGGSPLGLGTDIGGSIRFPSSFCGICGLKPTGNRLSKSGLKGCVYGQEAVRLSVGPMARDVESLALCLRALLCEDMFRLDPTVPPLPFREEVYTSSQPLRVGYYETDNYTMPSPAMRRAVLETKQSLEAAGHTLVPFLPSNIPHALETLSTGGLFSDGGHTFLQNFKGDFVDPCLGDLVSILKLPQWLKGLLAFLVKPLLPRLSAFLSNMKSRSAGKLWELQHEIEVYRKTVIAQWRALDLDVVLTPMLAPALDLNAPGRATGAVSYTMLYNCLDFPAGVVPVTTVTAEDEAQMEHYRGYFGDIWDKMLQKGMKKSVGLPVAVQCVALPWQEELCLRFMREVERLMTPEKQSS
Method in brief: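 Enzyme source was solubilized membrane lysate of COS-7 cells transiently transfected with full-length human FAAH cDNA. Substrate 10 µM 14C-oleamide in pH 9.0 Tris/EDTA/glycerol/Triton X-100/Hepes buffer at room temperature, with three inhibitor concentrations. Reactions quenched in 0.1 N HCl at three time points, then EtOAc extraction and TLC of oleamide versus oleic acid. Ki from Dixon plot.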

Liver carboxylesterase 1 = molecular target: T3, Liver carboxylesterase 1 (Homo sapiens, UniProt P23141)
T3 sequence (P23141 whole entry): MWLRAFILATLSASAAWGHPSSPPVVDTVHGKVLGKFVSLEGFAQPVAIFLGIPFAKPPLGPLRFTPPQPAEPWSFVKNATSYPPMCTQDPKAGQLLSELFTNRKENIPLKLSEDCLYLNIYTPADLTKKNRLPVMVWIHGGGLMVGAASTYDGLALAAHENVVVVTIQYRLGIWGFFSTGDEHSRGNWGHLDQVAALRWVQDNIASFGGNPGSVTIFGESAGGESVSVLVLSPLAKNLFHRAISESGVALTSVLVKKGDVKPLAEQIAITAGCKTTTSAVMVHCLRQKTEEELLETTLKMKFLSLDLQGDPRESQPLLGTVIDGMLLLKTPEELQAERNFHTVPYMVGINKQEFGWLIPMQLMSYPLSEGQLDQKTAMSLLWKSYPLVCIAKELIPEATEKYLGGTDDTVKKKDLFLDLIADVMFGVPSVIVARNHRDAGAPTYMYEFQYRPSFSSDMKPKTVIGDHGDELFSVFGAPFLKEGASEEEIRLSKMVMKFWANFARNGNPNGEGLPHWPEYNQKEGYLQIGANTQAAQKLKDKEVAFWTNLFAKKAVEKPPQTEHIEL

[3] = molecular target: T4, Neutral cholesterol ester hydrolase 1 (Homo sapiens, UniProt Q6PIU2); experiment: Inhibition of KIAA1363
T4 sequence (Q6PIU2 whole entry): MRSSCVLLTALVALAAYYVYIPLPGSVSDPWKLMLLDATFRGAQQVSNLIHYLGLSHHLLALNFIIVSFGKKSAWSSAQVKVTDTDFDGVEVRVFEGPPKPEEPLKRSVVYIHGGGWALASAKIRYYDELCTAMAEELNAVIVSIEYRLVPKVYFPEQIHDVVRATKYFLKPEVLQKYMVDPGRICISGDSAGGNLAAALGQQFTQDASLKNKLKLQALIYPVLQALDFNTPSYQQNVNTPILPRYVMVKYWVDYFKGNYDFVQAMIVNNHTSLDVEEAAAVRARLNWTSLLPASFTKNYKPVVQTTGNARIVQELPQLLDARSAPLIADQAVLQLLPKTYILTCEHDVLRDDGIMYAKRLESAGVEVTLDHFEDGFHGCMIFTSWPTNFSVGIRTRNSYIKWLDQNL

[4] = Selectivity for rat recombinant FAAH over KIAA1363
[5] = Selectivity for rat recombinant FAAH over TGH
[6] = Selectivity for TGH over rat recombinant FAAH
[7] = molecular target: T2, Fatty-acid amide hydrolase 1

Structure (SMILES) | pIC50 [1] | pKi [1] | pKi [2] | pIC50 (Liver carboxylesterase 1) | pIC50 [3] | Ratio IC50 [4] | Selectivity ratio [4] | Ratio IC50 [5] | Selectivity ratio [6] | pKi [7]
N#Cc1cnc(C(=O)CCc2ccc(COc3ccccc3)cc2)o1 | 8.70 | 9.30 | 9.29 | 7.00 | 4.72 | 9500 | > 1000 | 50 |  | 
O=C(CCc1ccc(COc2ccccc2)cc1)c1ncco1 | 6.57 | 7.60 |  | 6.57 | < 4.00 | > 370 |  | 1 | 1 | 
N#Cc1cnc(C(=O)CCc2ccc(Oc3ccccc3)cc2)o1 | 8.30 | 9.10 | 9.07 | 7.80 | 4.70 | 4000 | > 1000 | 3 |  | 
CCCCCCCC/C=C\CCCCCCCC(=O)c1ncco1 |  |  |  |  |  |  |  |  |  | 7.00
O=C(CCc1ccc(Oc2ccccc2)cc1)c1ncco1 | 6.30 | 7.11 |  | 7.52 | < 4.00 | > 200 |  | 0.06 | 1 | 
O=C(CCc1ccc(COc2ccccc2)cc1)c1ncc(C(F)(F)F)o1 |  | 9.10 | 9.17 |  |  |  |  |  |  | 
O=C(CCc1ccc(-c2ccccc2)cc1)c1ncco1 | 6.74 | 7.80 |  | 8.35 | < 4.00 | > 550 |  | 0.025 | 1 | 
O=C(CCc1ccc(Oc2ccccc2)cc1)c1ncc(C(F)(F)F)o1 |  | 8.70 | 9.00 |  |  |  |  |  |  | 
